Results on 36 sequences are retold here after the EternaBench riboswitch data.

The term apparent Kd denotes the concentration giving half-maximal binding under the conditions of the assay.

In this data set the test system is MS2 coat protein. Nature of the data set: apparent Kd, MS2 coat protein; higher = weaker binding; RNA-MaP array; FMN 200 µM where present. In a few lines: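 Apparent Kd: the median of filtered binding-curve fits from single clusters. Designs were transcribed on Illumina sequencing-chip clusters by stalled E. coli RNA polymerase and titrated with SNAP-549-labelled MS2 coat protein from 0.7 or 1.5 nM, doubling to 3 µM, in 100 mM Tris-HCl pH 7.5, 80 mM KCl, 4 mM MgCl2, BSA, DTT, yeast tRNA and Tween-20. Each series ran without and then with constant ligand, and green signal was normalised to red-channel RNA signal and control-cluster median Fmax.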

The mark [1] stands for this setting: designed as: ON switch for flavin mononucleotide, no ligand.
Where [2] appears, read: ligand present: flavin mononucleotide, designed as: ON switch for flavin mononucleotide.
Setting [3] is: designed as: OFF switch for flavin mononucleotide, no ligand.
Where [4] appears, read: ligand present: flavin mononucleotide, designed as: OFF switch for flavin mononucleotide.

As for “GCGUUCAUGUAGAAGGUACCUACAACAUAUUAUAAACGCUAGACACAUGAGGAUCACCCAUGUUGUAAGGAUAUACAUGAACGC”, the “apparent Kd” value by setting is: under setting [1], 49 nM; under setting [2], 22 nM.
As to “AAAUGCCUGUCGAUGCUCGACAUGAGGAUCACCCAUGUAUGGCAGGAUAUGCAGAACUGACUCGUGCAGAAGGGCUAUACCUAA”, the “apparent Kd” value runs as follows: under setting [3], 8.06 nM; under setting [4], 24.7 nM.
“GGGUACAUCGGAGGAUAUCAUGUAAAUACAUGAGGAUCACCCAUGUCGAUGGAGACAUCGGAGAUUGAGAAGGCCGAUGUAGCG”: the “apparent Kd” value was 190 nM under setting [1] and 9.12 nM under setting [2].
On to “AUCAGCUCGUCAGGAUAUACAUUACUGCUUCGGCAGUGUAUUAAGAUCACAUGAGGAUCACCCAUGUAGAAGGGACGAGCUGAU”, for which the “apparent Kd” value runs as follows: under setting [3], 23.2 nM; under setting [4], 124 nM.
For “AUAUAUAGUGUGAGGAUAUGCUGGUCCUUGGAUCAGCAGAAGGCACAUGAGGAUCACCCAUGUAGUUUAUUUUG” the same measures were 17.5 nM and 77 nM.
Regarding “GUGGCACAUGAGGAUCACCCAUGUAGGUAGAACAUAGGAUAUCACCAACAAAAUACCUGGUGAGAAGGAUGAUGCC”, the “apparent Kd” value turned out to be 166 nM under setting [1] and 59.8 nM under setting [2].
Turning to “UUAUGAUUAAGAGGAUAUAUACAACAUGAGGAUCACCCAUGUACCCAUGUAGUAGAAGGCUUAUUUUUAUAUAAUAAUAUAAUU”, the “apparent Kd” value under setting [1] came to 143 nM and the “apparent Kd” value under setting [2] amounted to 47.6 nM.
On to “CUGUUGUGGUACUGCAUGGCUUGGAGAGAAGGGUGAUUCACAUGAGGAUCACCCAUGUAGGACUUACAGGAUAUUUCCGGGUCU”, for which the “apparent Kd” value was 62.6 nM under setting [1] and 100 nM under setting [2].
Consider “GCAGCUAAUGCAGGAUAUCAGCACGUGUAGUGCUGAGAAGGGCACAUGAGGAUCACCCAUGUGAUCAAUCAAUGUUAAUGCUGC”, for which the “apparent Kd” value stood at 9.43 nM under setting [3] and 38.3 nM under setting [4].
For “UUACUAUUACAGAAGGUUAAAUAAUAUAUAAAUGAAGGAUAUGUAACAUGAGGAUCACCCAUGUUUCACCCACAUGAGGAUCAC” the same measures were 13.9 nM and 12 nM.
For “GUCAGCUCGUGAGGAUAUACAACACUGCUUCGGCAGUCUAUUAAGAUCACAUGAGGAUCACCCAUGUAGAAGGCACGAGCUGAU” the same measures were 14.9 nM and 292 nM.
As to “GCGUAACAUGAGGAUCACCCAUGUGCCCGAGAAUUCGGGCCGAGAAGGGUGACCGGACGUAUGGCACAGGAUAUCGACGUUGUG”, the “apparent Kd” value runs as follows: under setting [1], 25.2 nM; under setting [2], 12.1 nM.
Consider “GCGAAUUAGUGAGGAUAUACAUAAUUUAAAACUGUAGAAGGCACAAUCCUCAAGACAUGAGGAUCACCCAUGUGAUAUUAAGCU”, for which the “apparent Kd” value amounted to 46 nM under setting [3] and 158 nM under setting [4].
Take “CACAUUUUAACAGGAUAUGUAAGGUUGUUUAUUAUUGCAUUUACACUCAUUACAGAAGGGUUAUACAUGAGGAUCACCCAUGUG”: the “apparent Kd” value under setting [1] was determined as 20.1 nM and the “apparent Kd” value under setting [2] was 14.5 nM.
Regarding “GCACGAGACUAAGGAUAUGGAGUGUCUACAUUAAACAUGAGGAUCACCCAUGUAAAGAGUACGAUUCAGAAGGUAGAGACGUGC”, the “apparent Kd” value by setting is: under setting [1], 51.5 nM; under setting [2], 23.5 nM.
Regarding “UGAUUGCCUGUAAGGAUAUCUACGGCCGUUCGCUGGGAGAAGGUACAUGAGGAUCACCCAUGUACAGUCAUGGG”, the “apparent Kd” value runs as follows: under setting [3], 42.9 nM; under setting [4], 93.5 nM.
On to “UUUAGUUGCGCGCAGGAUAUGUAUUAAUAUACAUGAGGAUCACCCAUGUGAGACCAAAUAGGUCUACAGAAGGGCGAAUCGCGAC”, for which the “apparent Kd” value by setting is: under setting [1], 446 nM; under setting [2], 47.6 nM.
For the sequence “GCCGGUUACACAGGAUAUCCCAUGUCGACGGCGACAUGAGGAUCACCCAUGUCCUGGACGGGUUAGGAGAAGGGUGUAAAAUGC”, the “apparent Kd” value under setting [1] was determined as 110 nM and the “apparent Kd” value under setting [2] was determined as 51.8 nM.
For “UUAAAACAUGAGGAUCACCCAUGUGAGGAUAUGAGCCGACUGUCCUGUCGGCAUGUAGUCAGAAGGUGCAGGGU”, the “apparent Kd” value came to 62.2 nM under setting [3] and 109 nM under setting [4].
As for “UCAUUUAUUACAGGAUAUAUUAGUAUACAGUUGUUUGGUUAUUACAUAUUAAUAGAAGGGUAGAACAUGAGGAUCACCCAUGUA”, the “apparent Kd” value was 234 nM under setting [1] and 119 nM under setting [2].
For “GCGCUGCGUCAGAAGGGCCGAAAAGAGAAGACGGCAGGAUAUGACAUGAGGAUCACCCAUGUACACGUCGCCGUGGGUGUUGGA”, the “apparent Kd” value under setting [3] was 57.9 nM and the “apparent Kd” value under setting [4] was 65 nM.
For “CUCGGACAUGAGGAUCACCCAUGUGAGGAUAUGGUGCUAUCGUCAUUAGACGAUUGCGUUAGAAGGCAUAUUUU” the same measures were 28.7 nM and 27.1 nM.
For “UGACUCGGAGGAUAUACAUGAGGAUCACCCAUGUUUACUUGCCGCCGAGUAACCUGGUGUAGAAGGUCGAGUGU” the same measures were 17.2 nM and 13.7 nM.
As for “UACAUAAAUGAAGGAUAUCGAUAUCCAACAUGAGGAUCACCCAUGUUGAGGAUCACCCAUGUAAAUGAGAAGGUUAACAUAACU”, the “apparent Kd” value reads like this: under setting [1], 70.5 nM; under setting [2], 73.5 nM.
On to “GUUGCGUUUGUGAGGAUAUGCUGUUCCUUGGUUCGGCAGAAGGCACAUGAGGAUCACCCAUGUGGUGUCGUUCC”, for which the “apparent Kd” value under setting [3] was 15.5 nM and the “apparent Kd” value under setting [4] came to 28.7 nM.
The corresponding values for “CGAGUUUUUGAGAAGGCAUAUUAUAUUAUACCACAUGUUUACAUGAGGAUCACCCAUGUUUCCUAUGAGGAUAUCAGAAUAUCG” are 11.8 nM and 10 nM.
For “UAGCGCUGUCGAGAGGAUAUGCGGUGAUGGACAUGAGGAUCACCCAUGUUAGCGAUAGCAUUACGGUAGAAGGCUCUACAGCUGC”, the “apparent Kd” value reads like this: under setting [1], 27.6 nM; under setting [2], 13.6 nM.
As to “GGAUGACAAAGUCAUCCUAUUCGAACAUGAGGAUCACCCAUGUAGGAUAUGCAACUCAAAGAGUUGCAGAAGGACAUGUGCUUU”, the “apparent Kd” value runs as follows: under setting [3], 34.7 nM; under setting [4], 166 nM.
Regarding “ACUGGUCGAGGAUAUACAUGAGGAUCACCCAUGUCGAUCAACCAGCGAUAGCUGGAAUGUAGAAGGCGACCAGU”, the “apparent Kd” value runs as follows: under setting [3], 200 nM; under setting [4], 446 nM.
The corresponding values for “AAAGGACGAGGAUAUACAUGAGGAUCACCCAUGUGUAAAACGUAAUAAAAUAACUUAUGUAGAAGGCGUCCAAA” are 30.6 nM and 216 nM.
For “CAGCGCUGUCGAGAGGAUAUGCUGUGAUGGACAUGAGGAUCACCCAUGUUAGCGAUAGCAUUACUGUAGAAGGCUCUACAGCUGC”, the “apparent Kd” value reads like this: under setting [1], 13.4 nM; under setting [2], 12.8 nM.
For the sequence “GGGAUGCUAGGAUAUACAUCGGGCUCCAGGAUGUUCCGGGAACAUGAGGAUCACCCAUGUAGAAGGAGCUAAAG”, the “apparent Kd” value is, setting by setting: under setting [3], 67.9 nM; under setting [4], 53.5 nM.
The corresponding values for “ACCUUACAUGAGGAUCACCCAUGUUAGGAUAUCUCGCUUGCGCAAUCACAGCACAAGCAGAGAAGGGACGCGGG” are 28.1 nM and 32.5 nM.
On to “GCGUUCUUGUAGAAGGUACAUAAAAUCUAUUUUUAACACAUGAAACAUGAGGAUCACCCAUGUUGUAAGGAUAUACAUGAACGC”, for which the “apparent Kd” value by setting is: under setting [1], 7.03 nM; under setting [2], 5.88 nM.
The corresponding values for “GAGAAGAGUAUAGGAUAUUAAGAAACAUGAGGAUCACCCAUGUAGUGAGUGUGAGAAGGGUAGGAGGUGGUAGGAGGAUCCAGG” are 22.3 nM and 16.4 nM.
On to “AAGGAUCGAGGAUAUACAUAGAUACAGAUUCAUGUAGAACUACAUGAGGAUCACCCAUGUAGAAGGCGAUCAUA”, for which the “apparent Kd” value runs as follows: under setting [3], 27.1 nM; under setting [4], 127 nM.
